Reference: ChEMBL document CHEMBL5329183, “Naphthylthiazoles: a class of broad-spectrum antifungals” (RSC Med Chem, 2023)

Legend:
Format in all cases: ADME, organism-based
Conditions in all cases: in vivo
[1] = Tmax in Sprague-Dawley rat at 25 mg/kg, po administered as single dose by LC/MS/MS analysis
Summary of the method: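 Male naïve Sprague–Dawley rats (n = 3) received a single 25 mg kg−1 dose by oral gavage in 5% ethanol/45% PEG 400/50% water. EDTA-K2 blood was sampled over 24 h. Plasma levels were measured by LC/MS/MS after acetonitrile protein precipitation, and parameters came from two-compartment analysis.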

[2] = Clearance in Sprague-Dawley rat at 25 mg/kg, po administered as single dose by LC/MS/MS analysis
Summary of the method: (§1)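 Male naïve Sprague–Dawley rats (n=3) received a single 25 mg kg−1 oral gavage dose in 5% ethanol/45% PEG 400/50% water. EDTA-K2 blood was sampled over 24 h post-dose. Plasma levels were measured by LC/MS/MS after acetonitrile protein precipitation, and parameters came from two-compartment analysis.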

[3] = AUC in Sprague-Dawley rat at 25 mg/kg, po administered as single dose by LC/MS/MS analysis; set-up: dose 25 mg/kg, route po; summary of the method: as §1

`Cc1nc(-c2ccc3ccccc3c2)sc1-c1nnc(N[C@@H]2CCCC[C@H]2N)o1` (relative stereo) gave a Tmax [1] of 3 h, a CL/F [2] of 5.33 mL/min and an AUC [3] of 79200 ng·h/mL.
